ChEMBL document CHEMBL4020725, “Design and synthesis of novel xanthine derivatives as potent and selective A2B adenosine receptor antagonists for the treatment of chronic inflammatory airway diseases” (Eur J Med Chem, 2017)

How the values were obtained:
[1] = biological target: T1, Adenosine receptor A1 (Homo sapiens) (UniProt P30542); assay: Displacement of [3H]-DPCPX from human adenosine A1 receptor expressed in HEK293 cell membranes at 0.1 uM after 90 mins relative to control
T1 sequence (whole entry): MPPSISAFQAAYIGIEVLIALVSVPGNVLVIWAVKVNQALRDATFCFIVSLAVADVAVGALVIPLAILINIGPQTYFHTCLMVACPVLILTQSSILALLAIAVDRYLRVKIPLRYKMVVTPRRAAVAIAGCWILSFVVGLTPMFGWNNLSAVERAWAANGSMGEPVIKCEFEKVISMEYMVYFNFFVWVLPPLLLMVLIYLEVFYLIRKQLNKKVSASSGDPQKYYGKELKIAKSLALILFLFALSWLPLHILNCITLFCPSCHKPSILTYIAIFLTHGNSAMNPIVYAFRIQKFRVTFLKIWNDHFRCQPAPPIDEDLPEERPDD
Procedure, shortened: (§1)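 Membranes from HEK-293 cells stably transfected with human A1, A2A or A3 receptor, pretreated with 1 U/ml ADA. Membranes are incubated 90 min at room temperature with gentle agitation. Tracer and buffer per receptor: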

Adenosine receptor A2b = biological target: T2, Adenosine receptor A2b (Homo sapiens, UniProt P29275); assay: Displacement of [3H]-MRS-1754 from human adenosine A2B receptor expressed in HEK293 cell membranes after 90 mins
T2 sequence (P29275 whole entry): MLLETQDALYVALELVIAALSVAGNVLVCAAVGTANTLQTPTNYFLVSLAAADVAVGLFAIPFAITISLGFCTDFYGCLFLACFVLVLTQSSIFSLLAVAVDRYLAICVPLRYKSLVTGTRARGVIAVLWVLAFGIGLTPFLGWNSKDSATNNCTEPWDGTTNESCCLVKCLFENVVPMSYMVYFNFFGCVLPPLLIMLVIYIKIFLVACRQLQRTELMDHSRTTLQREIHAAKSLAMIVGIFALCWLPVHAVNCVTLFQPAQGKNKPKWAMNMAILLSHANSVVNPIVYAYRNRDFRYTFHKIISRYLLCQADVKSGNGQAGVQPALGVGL
Procedure, shortened: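 Membranes from HEK-293 cells stably expressing human A2B, ADA-treated, incubated with 1.6 nM [3H]-MRS-1754 in 50 mM Tris pH 6.5, 5 mM MgCl2, 1 mM EDTA, 1 U/ml ADA. Incubation 90 min at room temperature. Filtration; nonspecific binding with 100 µM NECA. Eight compound concentrations, each in triplicate; Ki derived by fitting.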

[2] = biological target: Adenosine receptor A2a (Homo sapiens) (UniProt P29274); assay: Displacement of [3H]-ZM241385 from human adenosine A2A receptor expressed in HEK293 cell membranes at 0.1 uM after 90 mins relative to control; procedure, shortened: as §1
[3] = biological target: T3, Adenosine receptor A3 (Homo sapiens) (UniProt P0DMS8); assay: Displacement of [3H]-HEMADO from human adenosine A3 receptor expressed in HEK293 cell membranes at 1 uM after 90 mins relative to control; procedure, shortened: as §1
T3 sequence (whole entry): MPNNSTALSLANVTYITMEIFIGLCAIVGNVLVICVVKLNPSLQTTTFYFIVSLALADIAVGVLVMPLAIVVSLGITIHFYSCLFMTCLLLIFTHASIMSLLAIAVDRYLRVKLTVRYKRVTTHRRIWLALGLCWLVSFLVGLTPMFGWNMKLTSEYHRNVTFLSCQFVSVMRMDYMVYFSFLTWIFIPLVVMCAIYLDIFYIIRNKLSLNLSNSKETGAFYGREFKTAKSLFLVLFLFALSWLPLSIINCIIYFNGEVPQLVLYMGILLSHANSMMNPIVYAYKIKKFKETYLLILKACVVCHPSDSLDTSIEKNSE

Sequence of Adenosine receptor A2a (Homo sapiens) (P29274 whole entry): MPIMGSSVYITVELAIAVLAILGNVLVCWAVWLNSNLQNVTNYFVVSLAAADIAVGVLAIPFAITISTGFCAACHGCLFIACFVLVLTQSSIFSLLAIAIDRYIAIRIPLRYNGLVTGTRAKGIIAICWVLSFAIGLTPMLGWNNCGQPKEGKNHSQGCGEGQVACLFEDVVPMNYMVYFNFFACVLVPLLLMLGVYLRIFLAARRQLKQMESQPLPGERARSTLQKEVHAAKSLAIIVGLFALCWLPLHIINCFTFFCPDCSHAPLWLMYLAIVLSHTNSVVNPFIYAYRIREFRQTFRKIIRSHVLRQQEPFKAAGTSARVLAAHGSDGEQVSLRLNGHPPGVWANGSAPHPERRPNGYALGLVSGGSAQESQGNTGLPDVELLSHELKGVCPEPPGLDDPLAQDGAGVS

SMILES	inhibition [1]	Ki (Adenosine receptor A2b; read-out: Ki)	inhibition [2]	inhibition [3]	Ki (Adenosine receptor A2b; hek293)
CCCn1c(=O)c2[nH]c(-c3ccc(OCC#Cc4ccc(OC(F)(F)F)cc4)cc3)nc2n(CCC)c1=O	–	> 600 nM	–	–	–
CCCn1c(=O)[nH]c2nc(-c3cnn(CC#Cc4cccc(C(=O)O)c4)c3)[nH]c2c1=O	–	48 nM	–	–	–
CCCn1c(=O)c2[nH]c(-c3cnn(CC#Cc4cccc(C(=O)O)c4)c3)nc2n(CC)c1=O	–	190 nM	–	–	–
CCCn1c(=O)c2[nH]c(-c3ccc(OCC#Cc4cccc(F)c4)cc3)nc2n(CCC)c1=O	–	> 1000 nM	–	–	–
CCCn1c(=O)c2[nH]c(-c3cnn(CC#CCN(CC)CC)c3)nc2n(CCC)c1=O	71%	200 nM	59%	69%	–
CCCn1c(=O)c2[nH]c(-c3cc(OCC#Cc4cccc(OC(F)(F)F)c4)no3)nc2n(CCC)c1=O	–	> 600 nM	–	–	–
CCCn1c(=O)c2[nH]c(-c3cnn(CC#Cc4ccc(C(=O)O)cc4)c3)nc2n(CC)c1=O	–	130 nM	–	–	–
CCCn1c(=O)c2[nH]c(-c3cc(OCC#Cc4ccc(C(F)(F)F)cc4)no3)nc2n(CCC)c1=O	–	–	–	–	Nd(Insoluble)
CCCn1c(=O)c2[nH]c(-c3cnn(CC#CC4(O)CCCC4)c3)nc2n(CCC)c1=O	–	79 nM	–	–	–
CCCn1c(=O)c2[nH]c(-c3cnn(CC#CCN4CCN(C)CC4)c3)nc2n(CCC)c1=O	55%	83 nM	73%	79%	–
CCCn1c(=O)c2[nH]c(-c3cnn(CC#CCN4CCCCC4)c3)nc2n(CCC)c1=O	64%	140 nM	74%	73%	–
CCCn1c(=O)c2[nH]c(-c3cc(OCC#Cc4cccc(C(F)(F)F)c4)no3)nc2n(CCC)c1=O	–	> 600 nM	–	–	–
CCCn1c(=O)c2[nH]c(-c3cnn(CC#CCN4CCOCC4)c3)nc2n(CCC)c1=O	28%	330 nM	39%	51%	–
CCCn1c(=O)c2[nH]c(-c3cc(OCC#Cc4ccc(OC(F)(F)F)cc4)n(C)n3)nc2n(CCC)c1=O	–	–	–	–	Nd(Insoluble)
CCCn1c(=O)c2[nH]c(-c3cc(OCC#Cc4cccc(C(F)(F)F)c4)n(C)n3)nc2n(CCC)c1=O	–	–	–	–	Nd(Insoluble)
CCCn1c(=O)c2[nH]c(-c3ccc(OCC#Cc4cccc(OC(F)(F)F)c4)cc3)nc2n(CCC)c1=O	–	–	–	–	Nd(Insoluble)
CCCn1c(=O)c2[nH]c(-c3cc(OCC#Cc4cccc(F)c4)no3)nc2n(CCC)c1=O	–	55 nM	–	–	–
CCCn1c(=O)c2[nH]c(-c3ccc(OCC#Cc4ccc(C(F)(F)F)cc4)cc3)nc2n(CCC)c1=O	–	–	–	–	Nd(Insoluble)
CCCn1c(=O)c2[nH]c(-c3ccc(OCC#Cc4ccc(F)cc4)cc3)nc2n(CCC)c1=O	–	–	–	–	Nd(Insoluble)
CCCn1c(=O)c2[nH]c(-c3cnn(CC#CC4(O)CCCCC4)c3)nc2n(CCC)c1=O	–	100 nM	–	–	–

Continued by falling Ki (Adenosine receptor A2b; read-out: Ki), values first:

inhibition [1]	Ki (Adenosine receptor A2b; read-out: Ki)	inhibition [2]	inhibition [3]	Ki (Adenosine receptor A2b; hek293)	SMILES
52%	29 nM	29%	25%	–	CCCn1c(=O)c2[nH]c(-c3cnn(CC#Cc4ccccc4C(F)(F)F)c3)nc2n(CCC)c1=O
42%	23 nM	60%	–	–	CC#CCn1cc(-c2nc3c([nH]2)c(=O)n(CCC)c(=O)n3CCC)cn1
19%	17.6 nM	44%	25%	–	CCCn1c(=O)c2[nH]c(-c3cnn(CC#Cc4ccc(C(=O)O)cc4)c3)nc2n(CCC)c1=O
–	15 nM	–	–	–	CCCn1c(=O)c2[nH]c(-c3cc(OCC#Cc4ccc(F)cc4)no3)nc2n(CCC)c1=O
37%	12 nM	41%	43%	–	CCCn1c(=O)c2[nH]c(-c3cnn(CC#Cc4ccccc4C(=O)OC)c3)nc2n(CCC)c1=O
66%	12 nM	21%	14%	–	CCCn1c(=O)c2[nH]c(-c3cnn(CC#Cc4ccc(C(F)(F)F)cc4)c3)nc2n(CC)c1=O
69%	12 nM	10%	31%	–	CCCn1c(=O)c2[nH]c(-c3cnn(CC#CCN4CCN(c5cccc(C(F)(F)F)c5)CC4)c3)nc2n(CCC)c1=O
84%	9.9 nM	49%	32%	–	CCCn1c(=O)c2[nH]c(-c3cnn(CC#Cc4ccc(OC(F)(F)F)cc4)c3)nc2n(CC)c1=O
73%	7.4 nM	58%	23%	–	CCCn1c(=O)c2[nH]c(-c3cnn(CC#Cc4cccc(F)c4)c3)nc2n(CC)c1=O
92%	7.3 nM	56%	33%	–	CCCn1c(=O)c2[nH]c(-c3cnn(CC#Cc4ccc(F)cc4)c3)nc2n(CC)c1=O
87%	6.7 nM	64%	0%	–	CCCn1c(=O)c2[nH]c(-c3cnn(CC#Cc4cccc(F)c4)c3)nc2n(CCC)c1=O
70%	6.5 nM	33%	0%	–	CCCn1c(=O)c2[nH]c(-c3cnn(CC#Cc4ccc(C)cc4)c3)nc2n(CCC)c1=O
57%	6.3 nM	74%	21%	–	CCCn1c(=O)c2[nH]c(-c3cnn(CC#Cc4cccc(OC)c4)c3)nc2n(CCC)c1=O
105%	5.9 nM	66%	19%	–	CCCn1c(=O)c2[nH]c(-c3cnn(CC#Cc4ccc(F)cc4)c3)nc2n(CCC)c1=O
92%	5.5 nM	51%	37%	–	CCCn1c(=O)c2[nH]c(-c3cnn(CC#Cc4ccc(OC(F)(F)F)cc4)c3)nc2n(CCC)c1=O
57%	5 nM	55%	9%	–	CCCn1c(=O)c2[nH]c(-c3cnn(CC#Cc4cccc(C)c4)c3)nc2n(CCC)c1=O
43%	4.9 nM	64%	32%	–	CCCn1c(=O)c2[nH]c(-c3cnn(CC#Cc4cccc(C(F)(F)F)c4)c3)nc2n(CCC)c1=O
52%	3.7 nM	84%	0%	–	CCCn1c(=O)c2[nH]c(-c3cnn(CC#Cc4cccc(C#N)c4)c3)nc2n(CCC)c1=O
80%	3.5 nM	19%	27%	–	CCCn1c(=O)c2[nH]c(-c3cnn(CC#Cc4ccc(C(=O)OCC)cc4)c3)nc2n(CCC)c1=O
14%	2.8 nM	33%	0%	–	CCCn1c(=O)[nH]c2nc(-c3cnn(CC#Cc4cccc(OC(F)(F)F)c4)c3)[nH]c2c1=O
26%	2.2 nM	39%	0%	–	CCCn1c(=O)[nH]c2nc(-c3cnn(CC#Cc4cccc(C(F)(F)F)c4)c3)[nH]c2c1=O
88%	1.6 nM	46%	17%	–	CCCn1c(=O)[nH]c2nc(-c3cnn(CC#Cc4ccc(OC(F)(F)F)cc4)c3)[nH]c2c1=O
84%	1.5 nM	30%	12%	–	CCCn1c(=O)c2[nH]c(-c3cnn(CC#Cc4ccc(C(F)(F)F)cc4)c3)nc2n(CCC)c1=O
89%	1.3 nM	39%	15%	–	CCCn1c(=O)[nH]c2nc(-c3cnn(CC#Cc4ccc(C(F)(F)F)cc4)c3)[nH]c2c1=O
